Data published in ChEMBL document CHEMBL3588796 (Bioorg Med Chem, 2015).
pIC50, pKi: −log10 of the molar value.

Experiments:
[1] = biological target: T1, Kappa-type opioid receptor (Homo sapiens, UniProt P41145); assay: Antagonist activity against HA-tagged human recombinant kappa opioid receptor expressed in CHO cells assessed as inhibition of U69,593-induced ERK phosphorylation pre-incubated with compound before U69,593 stimulation for 10 mins relative to control; assay type: cell-based; set-up: concentration or dose not given beside the values
Outline: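 hKOR-CHO cells, 15,000 per well, plated overnight at 37 °C and serum-starved 1 h. Compound added, then 100 nM U69,593 for 10 min at 37 °C. Fixed cells stained overnight at 4 °C for phospho- and total ERK1/2. In-cell western read by infrared imaging at 700/800 nm. Three-parameter nonlinear fit; 2–4 replicates per experiment, n ≥ 3.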

[2] = biological target: T1, Kappa-type opioid receptor; assay: Antagonist activity against human kappa opioid receptor expressed in human U2OS cells co-expressing beta-arrestin2 pre-treated for 15 mins before U69,593 stimulation for 90 mins by DiscoveRx beta-arrestin2 recruitment based PathHunter assay relative to control; assay type: cell-based; set-up: concentration or dose not given beside the values
Outline: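 U2OS-hKOR-βarrestin2 PathHunter cells, 5,000 per well, plated overnight in Opti-MEM with 1% FBS. Antagonist pretreatment 15 min at 37 °C, then 1 μM U69,593 for 90 min at 37 °C. Detection reagent 60 min at room temperature; chemiluminescence read-out. Concentration-response curves fitted by three-parameter regression; n ≥ 3 independent experiments.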

[3] = biological target: T1, Kappa-type opioid receptor; assay: Antagonist activity against HA-tagged human recombinant kappa opioid receptor expressed in CHO cell membranes incubated for 1 hr by [35S]GTPgammaS binding assay; assay type: functional; conditions: for pIC50: read-out: IC50
[4] = biological target: T1, Kappa-type opioid receptor; assay: Antagonist activity against HA-tagged human recombinant kappa opioid receptor expressed in CHO cells assessed as inhibition of U69,593-induced ERK phosphorylation pre-incubated with compound before U69,593 stimulation for 10 mins; assay type: cell-based
[5] = biological target: T1, Kappa-type opioid receptor; assay: Antagonist activity against human kappa opioid receptor expressed in human U2OS cells co-expressing beta-arrestin2 pre-treated for 15 mins before U69,593 stimulation for 90 mins by DiscoveRx beta-arrestin2 recruitment based PathHunter assay; assay type: cell-based
[6] = biological target: Kappa-type opioid receptor (Rattus norvegicus, UniProt P34975); assay: Displacement of radio-labeled U69,593 from rat kappa opioid receptor expressed in HEK293 cell membranes
[7] = biological target: T2, Delta-type opioid receptor (Homo sapiens, UniProt P41143); assay: Binding affinity to delta opioid receptor (unknown origin)
Mu-type opioid receptor [8] = biological target: T3, Mu-type opioid receptor (Homo sapiens, UniProt P35372); assay: Binding affinity to mu opioid receptor (unknown origin)
Mu-type opioid receptor [9] = biological target: T3, Mu-type opioid receptor; assay: Antagonist activity against mu opioid receptor (unknown origin)
[10] = biological target: T2, Delta-type opioid receptor; assay: Antagonist activity against delta opioid receptor (unknown origin)

Sequence of Kappa-type opioid receptor (Rattus norvegicus, UniProt P34975) (P34975 whole entry): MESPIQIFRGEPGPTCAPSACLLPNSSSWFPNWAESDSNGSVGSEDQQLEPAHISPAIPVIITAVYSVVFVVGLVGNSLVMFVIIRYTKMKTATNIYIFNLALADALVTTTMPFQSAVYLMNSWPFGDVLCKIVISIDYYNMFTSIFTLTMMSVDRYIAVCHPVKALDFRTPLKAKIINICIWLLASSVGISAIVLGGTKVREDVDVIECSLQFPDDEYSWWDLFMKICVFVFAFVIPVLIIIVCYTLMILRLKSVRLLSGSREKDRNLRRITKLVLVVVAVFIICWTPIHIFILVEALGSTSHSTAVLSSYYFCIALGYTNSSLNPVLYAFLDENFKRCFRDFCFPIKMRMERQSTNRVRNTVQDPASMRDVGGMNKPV
T3 sequence (P35372 whole entry): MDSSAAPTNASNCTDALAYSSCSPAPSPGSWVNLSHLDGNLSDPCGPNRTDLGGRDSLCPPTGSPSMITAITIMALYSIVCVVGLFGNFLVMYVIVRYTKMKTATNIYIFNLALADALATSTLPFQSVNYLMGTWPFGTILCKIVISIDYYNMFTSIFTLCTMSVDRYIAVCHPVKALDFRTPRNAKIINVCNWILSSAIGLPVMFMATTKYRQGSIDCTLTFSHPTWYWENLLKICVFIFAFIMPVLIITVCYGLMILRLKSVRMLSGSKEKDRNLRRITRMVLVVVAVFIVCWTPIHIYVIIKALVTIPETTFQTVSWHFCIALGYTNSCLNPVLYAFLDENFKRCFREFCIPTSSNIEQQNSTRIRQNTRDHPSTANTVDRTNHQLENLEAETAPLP
T2 sequence (P41143 whole entry): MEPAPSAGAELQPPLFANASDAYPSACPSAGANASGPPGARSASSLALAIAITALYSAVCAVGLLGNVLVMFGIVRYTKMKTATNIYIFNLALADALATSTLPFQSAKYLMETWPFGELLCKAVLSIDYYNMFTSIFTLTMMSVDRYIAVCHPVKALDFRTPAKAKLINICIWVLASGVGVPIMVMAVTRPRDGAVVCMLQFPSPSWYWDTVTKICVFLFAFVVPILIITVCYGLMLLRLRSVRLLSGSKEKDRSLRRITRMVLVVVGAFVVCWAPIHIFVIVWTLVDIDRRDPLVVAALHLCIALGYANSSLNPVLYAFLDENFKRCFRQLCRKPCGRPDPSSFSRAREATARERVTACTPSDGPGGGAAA
T1 sequence (P41145 whole entry): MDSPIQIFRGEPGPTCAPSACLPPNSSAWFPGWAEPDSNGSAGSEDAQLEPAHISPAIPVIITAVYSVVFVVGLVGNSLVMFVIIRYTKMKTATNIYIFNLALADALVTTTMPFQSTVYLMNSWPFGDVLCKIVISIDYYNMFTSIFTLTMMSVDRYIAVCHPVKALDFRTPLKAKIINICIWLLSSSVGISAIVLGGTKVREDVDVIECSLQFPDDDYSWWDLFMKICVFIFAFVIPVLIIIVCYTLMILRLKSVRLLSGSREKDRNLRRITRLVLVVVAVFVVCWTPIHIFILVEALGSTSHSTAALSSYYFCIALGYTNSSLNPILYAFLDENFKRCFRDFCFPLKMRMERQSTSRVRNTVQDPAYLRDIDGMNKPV

| Compound | inhibition [1] [%] | inhibition [2] [%] | other results |
| --- | --- | --- | --- |
| Cc1ccc(S(=O)(=O)N2CCc3cc(C(=O)NCCN(Cc4ccc(F)cc4)C(C)C)ccc3C2)cc1 | > 86 | > 86 | – |
| Cc1ccc(S(=O)(=O)N2CCc3cc(C(=O)NCCN(Cc4ccc(Br)cc4)C(C)(C)C)ccc3C2)cc1 | > 86 | > 86 | – |
| Cc1ccc(S(=O)(=O)N(C)Cc2ccc(C(=O)N(C)CCN(Cc3ccccc3)C(C)C)cc2)cc1 | – | – | IC50 ([3]; cho): Not Active; IC50 [4]: Not Active; IC50 [5]: Not Active |
| CCc1ccc(S(=O)(=O)N2CCc3cc(C(=O)NCCN(Cc4ccc(Br)cc4)C(C)C)ccc3C2)cc1 | > 86 | > 86 | – |
| Oc1ccc2c3c1O[C@H]1c4[nH]c5c(c4C[C@@]4(O)[C@@H](C2)N(CC2CC2)CC[C@]314)C[C@@]1(O)[C@H]2Cc3ccc(O)c4c3[C@@]1(CCN2CC1CC1)[C@H]5O4 | > 86 | > 86 | – |
| Cc1ccc(S(=O)(=O)NCc2ccc(C(=O)NCCN3Cc4ccccc4C3)cc2)cc1 | – | – | pIC50 [3]: < 4.74 |
| Cc1cc(C)c(S(=O)(=O)N2CCc3cc(C(=O)NCCN(Cc4ccc(Br)cc4)C(C)(C)C)ccc3C2)c(C)c1 | > 86 | > 86 | – |
| Cc1ccc(S(=O)(=O)NCc2ccc(C(=O)NC3CCN(Cc4ccccc4)C3)cc2)cc1 (stereo not given) | – | – | pIC50 [3]: < 4.74 |
| Cc1ccc(S(=O)(=O)NCc2ccc(C(=O)NCCN(Cc3ccc(Br)cc3)C(C)C)cc2)cc1 | > 86 | > 86 | – |
| Cc1ccc(S(=O)(=O)N2CCc3cc(C(=O)NCCN(Cc4ccc(Cl)cc4)C(C)(C)C)ccc3C2)cc1 | > 86 | > 86 | pKi [6]: 7.28; pKi [7]: < 5.00; pKi (Mu-type opioid receptor [8]): < 5.00 |
| Cc1ccc(S(=O)(=O)N2CCc3cc(C(=O)NCCN(Cc4ccc(F)cc4)C(C)(C)C)ccc3C2)cc1 | > 86 | > 86 | – |
| Cc1ccc(S(=O)(=O)NCc2ccc(C(=O)NCCN(Cc3ccccc3)C(C)C)cc2)cc1 | > 86 | > 86 | pIC50 (Mu-type opioid receptor [9]): < 4.62; pIC50 [10]: < 4.49; pKi [6]: 7.30; pKi [7]: 5.96; pKi (Mu-type opioid receptor [8]): 6.51 |
| Cc1cc(C)c(S(=O)(=O)N2CCc3cc(C(=O)NCCN(Cc4ccccc4)C(C)C)ccc3C2)c(C)c1 | > 86 | > 86 | – |
| CCc1ccc(S(=O)(=O)N2CCc3cc(C(=O)NCCN(Cc4ccccc4)C(C)(C)C)ccc3C2)cc1 | > 86 | > 86 | – |
| Cc1ccc(S(=O)(=O)N2CCc3cc(C(=O)NCCN(Cc4ccccc4)C(C)(C)C)ccc3C2)cc1 | > 86 | > 86 | pKi [6]: 7.43; pKi [7]: 5.63; pKi (Mu-type opioid receptor [8]): 5.76 |
| Cc1ccc(S(=O)(=O)N2CCc3cc(C(=O)NCCN(Cc4ccc(Cl)cc4)C(C)C)ccc3C2)cc1 | > 86 | > 86 | – |
| Cc1ccc(S(=O)(=O)NCc2ccc(C(=O)NCC3CCCN(Cc4ccccc4)C3)cc2)cc1 (stereo not given) | – | – | pIC50 [3]: < 4.74 |
| Cc1cc(C)c(S(=O)(=O)N2CCc3cc(C(=O)NCCN(Cc4ccc(F)cc4)C(C)(C)C)ccc3C2)c(C)c1 | > 86 | > 86 | – |
| Cc1ccc(S(=O)(=O)N2CCc3cc(C(=O)NCCN(Cc4ccc(Br)cc4)C(C)C)ccc3C2)cc1 | > 86 | > 86 | pKi [6]: 7.14; pKi [7]: 5.28; pKi (Mu-type opioid receptor [8]): 5.09 |
